This note sets out measurements from ChEMBL document CHEMBL4359895, “Discovery and biological evaluation of darolutamide derivatives as inhibitors and down-regulators of wild-type AR and the mutants” (Eur J Med Chem, 2019).

Bounds are passed on as bounds.

The subject of assay [1] is VCaP. The assay is described as follows: Antiproliferative activity against human VCaP expressing AR assessed as reduction in cell viability incubated for 6 days by CCK-8 assay. It counts as functional, cell-based. Conditions: 144 h. The method in brief:
(§1)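 Cell proliferation assay run on LNCaP/AR, VCaP, 22Rv1, PC-3 and L-02 cells, with PC-3 and L-02 serving as AR-independent toxicity controls. IC50 fitted in GraphPad Prism 5 as the mean of at least two experiments, each in duplicate. Deviations under 35%.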
On the technique in general: Tetrazolium dyes change colour on reduction, which living cells bring about.

Assay [2] relates to LNCaP. Kind of assay: Antiproliferative activity against human LNCAP expressing AR assessed as reduction in cell viability incubated for 6 days by CCK-8 assay. Conditions: 144 h. It counts as functional, cell-based. The method in brief:
as §1

The test system of assay [3] is PC-3. The assay is described as follows: Cytotoxicity against human PC3 assessed as reduction in cell viability incubated for 6 days by CCK-8 assay. It counts as cell-based. To be noted: PC-3, 144 h. The method in brief:
as §1

Assay [4] relates to CWR22R. The assay is described as follows: Antiproliferative activity against human 22Rv1 expressing AR assessed as reduction in cell viability incubated for 6 days by CCK-8 assay. It counts as functional, cell-based. To be noted: 22Rv1, 144 h. The method in brief:
as §1

In assay [5] the test system is L02. The assay is described as follows: Cytotoxicity against human L02 assessed as reduction in cell viability incubated for 6 days by CCK-8 assay. It counts as cell-based. To be noted: L02, 144 h. The method, boiled down: as §1

Broadly, the IC50 is the concentration that gives 50% inhibition. On to `C[C@@H](Cn1ccc(-c2ccc(C#N)c(Cl)c2)n1)NC(=O)c1ccccc1F`, for which the half-inhibitory concentration (IC50) in assay [1] is 2.19 µM; in assay [2], 1.81 µM; in assay [3], greater than 30 µM.

With `C[C@@H](Cn1ccc(-c2ccc(C#N)c(Cl)c2)n1)NC(=O)C1CC(=O)C1`, the IC50 in assay [1] is 22.5 µM; in assay [2], 3.04 µM; in assay [3], greater than 30 µM.

`C[C@@H](Cn1ccc(-c2ccc(C#N)c(Cl)c2)n1)Nc1cnc2ccccc2c1`: the IC50 turned out to be 1.94 µM in assay [1], 1.87 µM in assay [2] and 6.04 µM in assay [4].

Regarding `C[C@H](Cn1ccc(-c2ccc(C#N)c(Cl)c2)n1)Nc1ncnc2nc[nH]c12`, the IC50 in assay [1] is 2 µM; in assay [2], 0.85 µM; in assay [3], 1.56 µM; in assay [4], 10.6 µM.

On to `C[C@@H](Cn1ccc(-c2ccc(C#N)c(Cl)c2)n1)Nc1cncc2ccccc12`, for which the half-inhibitory concentration (IC50) is 12.4 µM in assay [1] and 2.28 µM in assay [2].

Take `C[C@@H](Cn1ccc(-c2cc(F)c(C#N)c(Cl)c2)n1)NC(=O)Nc1cc(C(C)(C)C)[nH]n1`: the IC50 in assay [1] was 5.12 µM; in assay [2], 1.63 µM; in assay [3] it was greater than 30 µM; in assay [5], 15 µM.

`C[C@@H](Cn1ccc(-c2ccc(C#N)c(Cl)c2)n1)NS(=O)(=O)c1cn(C)cn1`: the 50% inhibitory concentration (IC50) in assay [1] was 13.6 µM; in assay [2] it was greater than 30 µM; in assay [3] it was greater than 30 µM.

`C[C@@H](Cn1ccc(-c2ccc(C#N)c(Cl)c2)n1)Nc1ccc2ccccc2n1`: the IC50 in assay [1] is 0.87 µM; in assay [2], 2.3 µM; in assay [3], greater than 30 µM; in assay [4] it was 7.95 µM.

In the case of `CC(=O)c1cc(C(=O)N[C@@H](C)Cn2ccc(-c3ccc(C#N)c(Cl)c3)n2)n[nH]1`, the IC50 in assay [2] was 1.13 µM; in assay [3], greater than 30 µM; in assay [4], greater than 30 µM.

On to `C[C@H](Cn1ccc(-c2ccc(C#N)c(Cl)c2)n1)Nc1ncnc2ccccc12`, for which the IC50 is greater than 30 µM in assay [1], 0.97 µM in assay [2] and 9.71 µM in assay [4].

Regarding `CC(=O)c1ccc(C(=O)N[C@@H](C)Cn2ccc(-c3ccc(C#N)c(Cl)c3)n2)cc1`, the 50% inhibitory concentration (IC50) was 1.4 µM in assay [1], 3.6 µM in assay [2], greater than 30 µM in assay [3] and 15.3 µM in assay [5].

As for `C[C@@H](Cn1ccc(-c2ccc(C#N)c(Cl)c2)n1)Nc1ncccn1`, the concentration for half-maximal inhibition (IC50) in assay [1] was 0.48 µM; in assay [2], 1.18 µM; in assay [3], greater than 30 µM; in assay [5], greater than 30 µM; in assay [4] it was 12.5 µM.

Take `C[C@@H](Cn1ccc(-c2ccc(C#N)c(Cl)c2)n1)Nc1ccc2c(ccn2C)c1`: the IC50 in assay [1] came out at 2.13 µM; in assay [2], 0.49 µM; in assay [4], 12 µM.

On to `CC(Cn1ccc(-c2ccc(C#N)c(Cl)c2)n1)C(=O)Nc1cc[nH]n1` (racemic), for which the IC50 in assay [1], in assay [2] and in assay [3] was greater than 30 µM in each case.

For the molecule `CC(O)c1ccc(C(=O)N[C@@H](C)Cn2ccc(-c3ccc(C#N)c(Cl)c3)n2)cc1` (stereo not given in full), the concentration for half-maximal inhibition (IC50) in assay [1] is 0.91 µM; in assay [2], 3.69 µM; in assay [3], greater than 30 µM; in assay [5], greater than 30 µM; in assay [4] it was 9.05 µM.

Consider `C[C@@H](Cn1ccc(-c2ccc(C#N)c(Cl)c2)n1)Nc1ccc2ncccc2c1`, for which the IC50 in assay [1] was greater than 30 µM; in assay [2] it was 13 µM.

As to `C[C@@H](Cn1ccc(-c2ccc(C#N)c(Cl)c2)n1)Nc1nccc2ccccc12`, the half-inhibitory concentration (IC50) is 1.47 µM in assay [1], 2.1 µM in assay [2], greater than 30 µM in assay [3] and 3.57 µM in assay [4].

Regarding `C[C@@H](Cn1ccc(-c2ccc(C#N)c(Cl)c2)n1)Nc1ccccc1`, the IC50 in assay [1] was greater than 30 µM; in assay [2], 0.71 µM; in assay [3] it was 3.21 µM; in assay [5], 29.4 µM; in assay [4], greater than 30 µM.

In the case of `C[C@@H](Cn1ccc(-c2ccc(C#N)c(Cl)c2)n1)Nc1nc(Cl)nc2nc[nH]c12`, the half-inhibitory concentration (IC50) in assay [1] is 2.7 µM; in assay [2] it was 2.66 µM; in assay [3], greater than 30 µM; in assay [5], 14.5 µM; in assay [4], 4.38 µM.

With `COC(=O)/C=C/C(=O)N[C@@H](C)Cn1ccc(-c2ccc(C#N)c(Cl)c2)n1`, the IC50 is 5.23 µM in assay [1], 2.46 µM in assay [2] and greater than 30 µM in assay [3].

Regarding `C[C@@H](Cn1ccc(-c2ccc(C#N)c(Cl)c2)n1)Nc1ccncc1`, the 50% inhibitory concentration (IC50) amounted to 9.9 µM in assay [1], 2.56 µM in assay [2] and 11.5 µM in assay [4].

As for `C[C@@H](Cn1ccc(-c2ccc(C#N)c(Cl)c2)n1)NC(=O)c1cccc(OCC(O)CO)c1` (stereo not given in full), the IC50 in assay [1] is 0.59 µM; in assay [2], 0.74 µM; in assay [3], greater than 30 µM; in assay [5], greater than 30 µM; in assay [4] it was greater than 30 µM.

As to `CC(=O)c1ccc(S(=O)(=O)N[C@@H](C)Cn2ccc(-c3ccc(C#N)c(Cl)c3)n2)cc1`, the 50% inhibitory concentration (IC50) was 3.95 µM in assay [1], 5.23 µM in assay [2] and greater than 30 µM in assay [3].

As to `C[C@@H](Cn1ccc(-c2ccc(C#N)c(Cl)c2)n1)Nc1cncnc1`, the concentration for half-maximal inhibition (IC50) is greater than 30 µM in assay [1]; 2.07 µM in assay [2]; greater than 30 µM in assay [3]; greater than 30 µM in assay [5]; greater than 30 µM in assay [4].

For the molecule `Cc1ccnc(N[C@@H](C)Cn2ccc(-c3ccc(C#N)c(Cl)c3)n2)n1`, the IC50 in assay [1] was 0.85 µM; in assay [2], 1.33 µM; in assay [3], greater than 30 µM; in assay [5], greater than 30 µM; in assay [4] it was 4.76 µM.

Consider `CC(=O)c1cc(C(=O)N[C@@H](C)Cn2ccc(-c3cc(F)c(C#N)c(Cl)c3)n2)n[nH]1`, for which the half-maximal inhibitory concentration (IC50) in assay [2] was 1.1 µM; in assay [3], greater than 30 µM; in assay [5], 27.7 µM; in assay [4], greater than 30 µM.

As to `C[C@@H](Cn1ccc(-c2ccc(C#N)c(Cl)c2)n1)Nc1ccnc2ccccc12`, the IC50 in assay [1] was determined as 2.41 µM; in assay [2], 4.81 µM; in assay [4], 4.29 µM.

In the case of `CC(O)c1cc(C(=O)N[C@H](C)Cn2ccc(-c3ccc(C#N)c(Cl)c3)n2)n[nH]1` (stereo not given in full), the IC50 in assay [2] is 1.65 µM; in assay [3], greater than 30 µM; in assay [4] it was greater than 30 µM.

On to `C[C@@H](Cn1ccc(-c2ccc(C#N)c(Cl)c2)n1)Nc1cccc2ccncc12`, for which the IC50 amounted to 4.02 µM in assay [1], 3.09 µM in assay [2], 5.13 µM in assay [3] and 4.72 µM in assay [4].

With `C[C@@H](Cn1ccc(-c2ccc(C#N)c(Cl)c2)n1)Nc1cc2ccccc2cn1`, the IC50 in assay [1] was determined as 1.58 µM; in assay [2] it was 1.91 µM; in assay [4], 12 µM.

In the case of `CC(=O)c1cccc(NC(=O)C(C)Cn2ccc(-c3ccc(C#N)c(Cl)c3)n2)c1` (racemic), the IC50 in assay [1] was 2.98 µM; in assay [2] it was 1.54 µM; in assay [3], greater than 30 µM.

Take `C[C@@H](Cn1ccc(-c2ccc(C#N)c(Cl)c2)n1)Nc1cccc2cnccc12`: the 50% inhibitory concentration (IC50) in assay [1] is greater than 30 µM; in assay [2], 0.87 µM; in assay [4], 21.2 µM.

As to `C[C@@H](Cn1ccc(-c2ccc(C#N)c(Cl)c2)n1)Nc1ccc2cnccc2c1`, the results for the IC50 in assay [1], in assay [2] and in assay [4] were 2.26 µM, 0.51 µM and 2.98 µM, respectively.

On to `C[C@@H](Cn1ccc(-c2ccc(C#N)c(Cl)c2)n1)Nc1ccc2cccnc2c1`, for which the half-maximal inhibitory concentration (IC50) in assay [1] was 3.22 µM; in assay [2], 2.66 µM; in assay [3], 11.2 µM; in assay [4], 5.82 µM.

On to `C[C@@H](Cn1ccc(-c2ccc(C#N)c(Cl)c2)n1)NC(=O)c1ccccc1`, for which the half-maximal inhibitory concentration (IC50) in assay [2] is 1.83 µM; in assay [3], greater than 30 µM.

Consider `C[C@@H](Cn1ccc(-c2ccc(C#N)c(Cl)c2)n1)NC(=O)c1cc[nH]n1`, for which the IC50 in assay [2] was 1 µM; in assay [3], 18.7 µM; in assay [5], greater than 30 µM; in assay [4], greater than 30 µM.

For `C[C@@H](Cn1ccc(-c2ccc(C#N)c(Cl)c2)n1)Nc1cccc2ccccc12`, the half-inhibitory concentration (IC50) was 28.1 µM in assay [1], 0.87 µM in assay [2] and greater than 30 µM in assay [4].

On to `C[C@@H](Cn1ccc(-c2ccc(C#N)c(Cl)c2)n1)NS(=O)(=O)c1cccnc1`, for which the values for the IC50 in assay [1], in assay [2] and in assay [3] were 2.45 µM, 6.14 µM and greater than 30 µM, respectively.

With `C[C@@H](Cn1ccc(-c2ccc(C#N)c(Cl)c2)n1)Nc1ccc2ccccc2c1`, the IC50 in assay [1] stood at 4.61 µM; in assay [2], 7.7 µM; in assay [5] it was 26.8 µM; in assay [4], 4.61 µM.

For `COc1ccc(C(=O)N[C@@H](C)Cn2ccc(-c3ccc(C#N)c(Cl)c3)n2)cc1`, the IC50 in assay [1] is 1.54 µM; in assay [2] it was 3.41 µM; in assay [3] it was greater than 30 µM.

Turning to `C[C@@H](Cn1ccc(-c2ccc(C#N)c(Cl)c2)n1)Nc1nccc(Cl)n1`, the IC50 in assay [1] is greater than 30 µM; in assay [2], 1.4 µM; in assay [3] it was greater than 30 µM; in assay [4] it was greater than 30 µM.

Turning to `C[C@@H](Cn1ccc(-c2ccc(C#N)c(Cl)c2)n1)Nc1cccc2cccnc12`, the IC50 in assay [1] was greater than 30 µM; in assay [2] it was 0.79 µM; in assay [4] it was greater than 30 µM.

As for `C[C@@H](Cn1ccc(-c2ccc(C#N)c(Cl)c2)n1)Nc1ccccn1`, the IC50 in assay [2] was 1.11 µM; in assay [4], greater than 30 µM.
